Data set [1] addresses T1, Induced myeloid leukemia cell differentiation protein Mcl-1 (Homo sapiens, UniProt Q07820). Briefly: Inhibition of human Mcl-1 (172 to 323 residues) expressed in Escherichia coli BL21 using biotinylated-BH3 peptide as substrate measured after 2 hrs by DELFIA displacement assay.
Data set [2] has as its target T1, Induced myeloid leukemia cell differentiation protein Mcl-1. Put plainly: Binding affinity to human Mcl-1 assessed as covalent adduct formation by measuring band shift at 100 uM measured after 2 hrs by SDS-PAGE analysis. The method in brief: (§1)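 Protein (hMcl-1 His-tagged construct, or His-tagged hBfl-1 residues 1–149) at 10 μM was incubated with or without agent at 100 μM for 2 h at room temperature in 25 mM TRIS pH 7.5, 150 mM NaCl, 1 mM DTT. Samples were run on 12% Bis-Tris SDS-PAGE with MOPS running buffer and Coomassie-type stained.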

For data set [3] the target is unchanged. Put plainly: Inhibition of human Mcl-1 assessed as inhibition constant by DELFIA displacement assay. The method in brief: (§2)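 His-tagged hMcl-1 (16 nM) and Eu-N1 anti-6xHis antibody (22.2 ng/well) were pre-bound for 2 h to streptavidin wells coated with biotinylated BIM BH3 peptide (600 ng/mL). Test peptide was then added for 0–40 min at RT, followed by washing, enhancement solution and time-resolved fluorescence at ex 340/em 615 nm. kobs was taken from the slope of % inhibition versus time. Ki and kinact came from a hyperbolic fit of kobs against concentration.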

Data set [4] can be described thus: Stability of the compound in pH 7.4 buffer assessed as intact compound after 3.5 hrs by one-dimensional 1H-NMR analysis. Format: physicochemical. The note with it: read-out: Stability.
Data set [5] has as its target T1, Induced myeloid leukemia cell differentiation protein Mcl-1. Briefly: Inhibition of human Mcl-1 assessed as Kinact by DELFIA displacement assay. The method in brief:
as §2

For data set [6] the target is unchanged. Briefly: Binding affinity to human Mcl-1 assessed as covalent adduct formation by measuring increase in molecular weight at 100 uM by mass spectrometry analysis.
A further data set has as its target T2, Bcl-2-related protein A1 (Homo sapiens, UniProt Q16548).
T2 sequence (Q16548 whole entry): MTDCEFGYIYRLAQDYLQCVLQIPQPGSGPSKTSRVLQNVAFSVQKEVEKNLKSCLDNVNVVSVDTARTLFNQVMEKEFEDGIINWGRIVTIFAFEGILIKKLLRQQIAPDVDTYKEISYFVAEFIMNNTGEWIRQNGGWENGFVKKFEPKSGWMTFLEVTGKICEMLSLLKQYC
Briefly: Inhibition of human Bfl-1 (1 to 149 residues) expressed in Rosetta-gami (DE3) using biotinylated-BH3 peptide as substrate measured after 2 hrs by DELFIA displacement assay.

For data set [7], the target named is T3, Bcl-2-related protein A1 (Homo sapiens) (UniProt Q16548).
T3 sequence (whole entry): T2 sequence (Q16548 whole entry)
Put plainly: Binding affinity to human Bfl-1 assessed as covalent adduct formation by measuring band shift at 100 uM measured after 2 hrs by SDS-PAGE analysis. The gist of the method:
as §1

Data set [8] can be described thus: Stability of the compound in pH 7.4 buffer assessed as half life by one-dimensional 1H-NMR analysis. Format: physicochemical.
The subject of data set [9] is A549. Briefly: Prevention of thermal denaturation of proteins in human A549 cells assessed as rescue of protein level at 100 uM by Western blotting analysis. Format: functional, cell-based. The method in brief: (§3)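 Cellular thermal shift: one million A549 cells were plated overnight and treated 1 h with 1% DMSO or 100 μM agent. Cells were harvested, protease inhibitors added, and heated 3 min at various temperatures. After lysis, the supernatant was analysed by western blot for Mcl-1.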
On the technique in general: Immunoblotting shows a protein as a band on a membrane.

Data set [10] concerns A549. Briefly: Induction of decrease in human Mcl-1 level in A549 cells measured up to 100 uM in presence of carfilzomib treated for 2 hrs by Western blot analysis. In kind it is functional, cell-based. The gist of the method: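 A549 cells were treated 2 h with DMSO, 50 or 100 μM agent, with or without 30 min pre-treatment with 1 μM carfilzomib. Lysates were immunoblotted for Mcl-1 and β-tubulin. Densitometry gave Mcl-1 relative to β-tubulin from two independent experiments. Significance was by one-way ANOVA with Dunnett post-test.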

In data set [11] the target is T1, Induced myeloid leukemia cell differentiation protein Mcl-1. Briefly: Binding affinity to human Mcl-1 in human A549 cells assessed as denaturation thermal shift at 100 uM by cellular thermal shift assay. In kind it is cell-based. The method in brief:
as §3

The target is the same in data set [12]. Put plainly: Degradation of human Mcl-1 in A549 cells assessed as decrease in Mcl-1 protein levels with DMSO for 1 hr by spiking cell lysate assay. Format: cell-based. The method in brief:
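A549 cells (Ham's F-12/GlutaMAX, 10% FBS, PenStrep, 0.5 μg/mL puromycin) were lysed 20 min on ice in Tris pH 7.4/Triton/deoxycholate/SDS/IGEPAL/EDTA buffer with protease and phosphatase inhibitors, then centrifuged. Protein-quantified supernatants were incubated 1 h at 37 °C with DMSO or 100 μM agent. Immunoblot used PVDF, anti-Mcl-1 and anti-β-tubulin (4 °C overnight), and ECL.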

The source made the active and inactive calls. No cut-off for these calls is given here. Non-standard residues stand in square brackets, D forms with d. Residues, ends and D or L forms follow the SMILES beside them. ξ: configuration not given here. *: point of attachment. Benzoyl(2-OMe,5-SO2F) = COc1ccc(S(=O)(=O)F)cc1C(=O)*; Benzoyl(3-SO2F) = O=C(c1cccc(S(=O)(=O)F)c1)*; Benzoyl(4-SO2F) = O=C(c1ccc(S(=O)(=O)F)cc1)*; X1 = Cc1ccc(S(=O)(=O)F)cc1C(=O)*; hSer = N[C@@H](CCO)C(=O)O; Nle = CCCC[C@H](N)C(=O)O; Dap = NC[C@H](N)C(=O)O; ξAbu = CCC(N)C(=O)O

T1 sequence (Q07820 whole entry, the tested form may be a part): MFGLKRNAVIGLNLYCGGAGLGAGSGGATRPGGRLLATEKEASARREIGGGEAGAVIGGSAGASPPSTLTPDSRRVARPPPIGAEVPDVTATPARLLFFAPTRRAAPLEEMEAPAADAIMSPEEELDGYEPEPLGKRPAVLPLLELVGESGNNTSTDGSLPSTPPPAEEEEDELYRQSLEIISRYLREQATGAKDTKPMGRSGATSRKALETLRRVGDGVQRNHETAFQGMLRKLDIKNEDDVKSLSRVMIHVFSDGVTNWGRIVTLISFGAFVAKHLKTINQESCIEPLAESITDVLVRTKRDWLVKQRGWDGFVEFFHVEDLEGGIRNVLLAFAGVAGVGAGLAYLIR

Regarding `CC[C@H](C)[C@H](NC(=O)[C@H](CCCNC(=N)N)NC(=O)[C@H](CCCNC(=N)N)NC(=O)[C@H](CC(C)C)NC(=O)[C@H](CCO)NC(=O)[C@H](CCC(N)=O)NC(=O)[C@H](C)NC(=O)[C@H](CC(C)C)NC(=O)[C@H](C)N)C(=O)NCC(=O)N[C@@H](CC(=O)O)C(=O)N[C@@H](C)C(=O)N[C@@H](Cc1ccccc1)C(=O)O` (H-ALAQ[hSer]LRRIGDAF-OH), in data set [1], the IC50 – broadly, the concentration at which inhibition is half-maximal – was 3000 nM.
For the molecule H-AIAQALRRIGDAF-OH, the IC50 in [1] worked out at 2200 nM.
For the molecule `CC[C@H](C)[C@H](NC(=O)[C@H](CCCNC(=N)N)NC(=O)[C@H](CCCNC(=N)N)NC(=O)[C@H](CC(C)C)NC(=O)[C@H](CCC(N)=O)NC(=O)[C@H](CCC(=O)O)NC(=O)[C@H](C)NC(=O)[C@@H](NC(=O)[C@H](CNC(=O)c1cc(S(=O)(=O)F)ccc1C)NC(C)=O)[C@@H](C)CC)C(=O)NCC(=O)N[C@@H](CC(=O)O)C(=O)N[C@@H](CCCNC(=N)N)C(=O)N[C@@H](Cc1ccccc1)C(N)=O` (Ac-[Dap](X1)IAEQLRRIGDRF-NH2), the outcome in data set [2] and in data set [6] was Active. For the same molecule, in data set [3], the Ki (as a rule, a measure of affinity in units of concentration, obtained from inhibition or displacement) was determined as 37 nM. Further, the remaining at 3.5 h in data set [4] was greater than 80%. In addition, in [5], the Kinact was found to be 1.16 min⁻¹. Further, the results for the IC50 (on Bcl-2-related protein A1; in data set [1]) were greater than 1000 nM and 19.1 nM, respectively. Also, the result (in data set [7]; with A549 [9]) was inactive. For the same molecule, in [8], the half-life – broadly, how long it takes for the measured level to halve – is greater than 3.5 h.
Molecule `CCC(NC(=O)[C@H](CCC(N)=O)NC(=O)[C@H](C)NC(=O)[C@@H](NC(=O)[C@H](C)N)[C@@H](C)CC)C(=O)N[C@@H](CC(C)C)C(=O)N[C@@H](CCCNC(=N)N)C(=O)N[C@@H](CCCNC(=N)N)C(=O)N[C@H](C(=O)NCC(=O)N[C@@H](CC(=O)O)C(=O)N[C@@H](C)C(=O)N[C@@H](Cc1ccccc1)C(=O)O)[C@@H](C)CC` (stereo partly specified) (H-AIAQ[ξAbu]LRRIGDAF-OH) showed an IC50 in data set [1] of 1300 nM.
`CC[C@H](C)[C@H](NC(=O)[C@H](CCCNC(=N)N)NC(=O)[C@H](CCCNC(=N)N)NC(=O)[C@H](CC(C)C)NC(=O)[C@H](CCC(N)=O)NC(=O)[C@H](CCC(=O)O)NC(=O)[C@H](C)NC(=O)[C@@H](NC(=O)[C@H](CNC(=O)c1ccc(S(=O)(=O)F)cc1)NC(C)=O)[C@@H](C)CC)C(=O)NCC(=O)N[C@@H](CC(=O)O)C(=O)N[C@@H](CCCNC(=N)N)C(=O)N[C@@H](Cc1ccccc1)C(N)=O` (Ac-[Dap](Benzoyl(4-SO2F))IAEQLRRIGDRF-NH2): the IC50 on Bcl-2-related protein A1 was greater than 5000 nM; in data set [1] it was 94 nM.
In turn, `CCCC[C@H](NC(=O)[C@H](C)NC(=O)[C@H](CC(=O)O)NC(=O)CNC(=O)[C@@H](NC(=O)[C@H](CCCNC(=N)N)NC(=O)[C@H](CCCNC(=N)N)NC(=O)[C@H](CC(C)C)NC(=O)[C@H](C)NC(=O)[C@H](CCC(N)=O)NC(=O)[C@H](C)NC(=O)[C@@H](NC(=O)[C@H](C)N)[C@@H](C)CC)[C@@H](C)CC)C(=O)O` (H-AIAQALRRIGDA[Nle]-OH) displayed an IC50 in [1] of 1600 nM.
For `CC[C@H](C)[C@H](NC(=O)[C@H](CCCNC(=N)N)NC(=O)[C@H](CCCNC(=N)N)NC(=O)[C@H](CC(C)C)NC(=O)[C@H](CCC(N)=O)NC(=O)[C@H](CCC(=O)O)NC(=O)[C@H](C)NC(=O)[C@@H](NC(=O)[C@H](CNC(=O)c1cccc(S(=O)(=O)F)c1)NC(C)=O)[C@@H](C)CC)C(=O)NCC(=O)N[C@@H](CC(=O)O)C(=O)N[C@@H](CCCNC(=N)N)C(=O)N[C@@H](Cc1ccccc1)C(N)=O` (Ac-[Dap](Benzoyl(3-SO2F))IAEQLRRIGDRF-NH2), the IC50 on Bcl-2-related protein A1 is greater than 400 nM; in data set [1], 23 nM.
In [1], H-ALAQALREIGDAR-OH yielded an IC50 greater than 10000 nM.
In [1], H-AIAEQLRRIGDAF-NH2 showed an IC50 of 313 nM.
Molecule Ac-AIAEALRRIGDAF-NH2 displayed a concentration for half-maximal inhibition (IC50) in data set [1] of 261 nM.
On the same count and under the same terms, the figure for H-AIAQALRRIGDAY-OH is greater than 3600 nM; for H-AIAQALRRIGDAL-OH it is 1200 nM.
As to `CC[C@H](C)[C@H](NC(=O)[C@H](CCCNC(=N)N)NC(=O)[C@H](CCCNC(=N)N)NC(=O)[C@H](CC(C)C)NC(=O)[C@H](CCC(N)=O)NC(=O)[C@H](CCC(=O)O)NC(=O)[C@H](C)NC(=O)[C@@H](NC(=O)[C@H](CNC(=O)c1cc(S(=O)(=O)F)ccc1OC)NC(C)=O)[C@@H](C)CC)C(=O)NCC(=O)N[C@@H](CC(=O)O)C(=O)N[C@@H](CCCNC(=N)N)C(=O)N[C@@H](Cc1ccccc1)C(N)=O` (Ac-[Dap](Benzoyl(2-OMe,5-SO2F))IAEQLRRIGDRF-NH2), the result (in data set [2]; in the data set with A549 [10]; in [6]) was Active. Also, in data set [3], the Ki came out at 17 nM. For the same molecule, the remaining at 3.5 h in data set [4] amounted to 100%. Besides, the Kinact in data set [5] was 0.943 min⁻¹. In addition, the result (in [11]; in data set [7]; with A549 [9]; in data set [12]) was inactive. In addition, the results for the IC50 (on Bcl-2-related protein A1; in data set [1]) were greater than 250 nM and 23.6 nM, respectively. The half-life in data set [8] is greater than 3.5 h.

The values are drawn from ChEMBL document CHEMBL5055620, “Design, Synthesis, and Structural Characterization of Lysine Covalent BH3 Peptides Targeting Mcl-1” (J Med Chem, 2021).
